Measured values of several laboratories.
Protocols differ between the studies behind these lines. pIC50: −log10 of the molar value.
Action: inhibitor
FABP1: Fatty acid-binding protein, liver (FABP1, Homo sapiens, UniProt P07148)
SQLE: Squalene monooxygenase (SQLE, Homo sapiens, UniProt Q14534)
MAL12: Alpha-glucosidase MAL12 (MAL12, Saccharomyces cerevisiae S288c, UniProt P53341)
SLC22A6: Solute carrier family 22 member 6 (SLC22A6, Homo sapiens, UniProt Q4U2R8)

SMILES	target	test	system	conditions	pIC50
CCCOc1ccc2c(c1)O/C(=C\c1ccc(OC(C)(C)C(=O)O)c(F)c1)C2=O	FABP1	cell-free assay, fluorescence	–	pH 7.4	5.04
CCN(CC)C(C)CN1c2ccccc2Sc2ccccc21 (centres unmarked)	SQLE	enzyme activity, absorbance	–	pH 7.4, with preincubation	5.77
CC(=O)C1=C(C)n2c(=O)c3ccccc3c(=O)n2C1c1cn(-c2ccccc2)nc1-c1ccccc1 (centres unmarked)	MAL12	enzyme activity, absorbance	–	–	4.81
COc1cc(-c2oc3cc(O)cc(O)c3c(=O)c2O)ccc1O	SQLE	enzyme activity, radiometric	–	–	4.94
COc1ccc(Cl)cc1C(=O)NCCc1ccc(S(=O)(=O)NC(=O)NC2CCCCC2)cc1	SLC22A6	transporter uptake, fluorescence	–	–	5.62
NS(=O)(=O)c1ccc(-n2nc(C(=O)NN=Cc3ccc(O)cc3)cc2-c2ccccc2)cc1	Focal adhesion kinase 1 (PTK2, Homo sapiens, UniProt Q05397)	enzyme activity, ELISA	–	–	4.77
CC(C)NC(=O)COc1cccc(-c2nc(Nc3ccc4[nH]ncc4c3)c3ccccc3n2)c1	SLC22A6	transporter uptake, radiometric	HEK293	–	< 6.00
CCCOc1ccc2c(c1)O/C(=C\c1ccc(OC(C)(C)C(=O)O)cc1)C2=O	FABP1	cell-free assay, fluorescence	–	pH 7.4	5.03
OCCN1CCN(CCCN2c3ccccc3Sc3ccc(C(F)(F)F)cc32)CC1	SQLE	enzyme activity, absorbance	–	pH 7.4, with preincubation	4.91
CC(=O)C1=C(C)n2c(=O)c3ccccc3c(=O)n2C1c1cn(-c2ccccc2)nc1-c1ccc(Br)cc1 (centres unmarked)	MAL12	enzyme activity, absorbance	–	–	4.73
C[C@H]1CN(C(=O)Nc2ccc(C(F)(F)F)cc2)CCN1c1ccnc(Nc2ccc(Cl)c(O)c2)n1	MAL12	enzyme activity, absorbance	–	pH 6.9	6.36
O=C(O)[C@H]1O[C@@H](Oc2cc3oc(-c4ccccc4)cc(=O)c3c(O)c2O)[C@H](O)[C@@H](O)[C@@H]1O	SQLE	enzyme activity, radiometric	–	–	5.60
CCCOc1ccc2c(c1)O/C(=C\c1ccc(OC(C)C(=O)O)cc1)C2=O (centres unmarked)	FABP1	cell-free assay, fluorescence	–	pH 7.4	4.98
CC1CN(C(=O)Nc2ccc(Cl)c(Cl)c2)CCN1c1ccnc(Nc2ccc(Cl)cc2)n1 (centres unmarked)	MAL12	enzyme activity, absorbance	–	pH 6.9	5.62
O=C1C[C@@H](c2ccc(O)cc2)Oc2cc(O)cc(O)c21	SQLE	enzyme activity, radiometric	–	–	5.19
COc1ccc(NC(=O)N2CCN(c3ccnc(Nc4ccc(Cl)cc4)n3)[C@H](C)C2)cc1	MAL12	enzyme activity, absorbance	–	pH 6.9	4.63
CC(=O)c1ccc2c(c1)N(CCCN1CCC(CCO)CC1)c1ccccc1S2	SQLE	enzyme activity, absorbance	–	pH 7.4, with preincubation	5.84
Cc1cc(/C=C2\Oc3cc(OCC4CC4)ccc3C2=O)cc(C)c1OC(C)(C)C(=O)O	FABP1	cell-free assay, fluorescence	–	pH 7.4	5.44
C[C@H]1CN(C(=O)Nc2ccc(C(F)(F)F)cc2)CCN1c1ccnc(Nc2ccc(Br)cc2)n1	MAL12	enzyme activity, absorbance	–	pH 6.9	5.80
Cc1cc(/C=C2\Oc3cc(OCCC(C)C)ccc3C2=O)cc(C)c1OC(C)(C)C(=O)O	FABP1	cell-free assay, fluorescence	–	pH 7.4	5.02
C[C@H]1CN(C(=O)Nc2ccc(C(F)(F)F)cc2)CCN1c1ccnc(Nc2ccc(Cl)cc2Cl)n1	MAL12	enzyme activity, absorbance	–	pH 6.9	4.92
C[C@H]1CN(C(=O)CC#N)[C@]12CCN(c1ncnc3[nH]ccc13)C2	SLC22A6	transporter uptake	–	–	5.80
Nc1ccn(C[C@@H](CO)OCP(=O)(O)O)c(=O)n1	Solute carrier family 22 member 6 (SLC22A6, Homo sapiens, UniProt Q4U2R8, N439A)	transporter uptake, fluorescence	–	–	3.65
NC/C(=C\F)COc1cccc(Cn2c(=S)[nH]c(=O)c3[nH]cnc32)c1	Amine oxidase [flavin-containing] A (MAOA, Homo sapiens, UniProt P21397)	enzyme activity	–	–	< 4.52
CC(C)=CCC/C(C)=C/CC/C(C)=C/CC/C=C(\C)CC/C=C(\C)CCCNC1CC1	SQLE	enzyme activity, radiometric	–	–	5.57
Cc1ccc(NC(=O)N2CCN(c3ccnc(Nc4ccc(Cl)cc4)n3)[C@H](C)C2)cc1	MAL12	enzyme activity, absorbance	–	pH 6.9	5.11
CCCCOc1ccc2c(c1)O/C(=C\c1cc(C)c(OC(C)(C)C(=O)O)c(C)c1)C2=O	FABP1	cell-free assay, fluorescence	–	pH 7.4	5.28
C[C@H]1CN(C(=O)Nc2ccc(C(F)(F)F)cc2)CCN1c1ccnc(Nc2cccc(O)c2)n1	MAL12	enzyme activity, absorbance	–	pH 6.9	5.69
N=C(N)c1ccc2cc(OC(=O)c3ccc(N=C(N)N)cc3)ccc2c1	Coagulation factor IX (F9, Homo sapiens, UniProt P00740)	enzyme activity	–	–	7.07
